Shown are actives, neighbours in structure and some others; about 1.5% of the full set was active somewhere.
CAL PDZ FP-1: CAL PDZ peptide-binding inhibitors, primary screen, biochemical, fluorescence polarization, Cer-tagged CAL PDZ, HTS | Golgi-associated PDZ and coiled-coil motif-containing protein (Homo sapiens), Q9HD26 | purified CAL PDZ, TMR-peptide fluorescence polarization, 1 h | inhibition, % at 20 µM | 330,000 compounds, 0.02% hits;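 active = highest replicate inhibition of at least 40%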;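 also: plate controls were DMSO neutral control wells for no effect and unlabeled competitor peptide control wells for full effect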
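Material: tagged CAL PDZ protein CerCALP, purified; buffer or medium: sodium phosphate/NaCl buffer pH 7.4 with TCEP, IgG, Thesit; also added: fluorescent TMR peptide probe; schedule: 1 h incubation at room temperature before polarization reading; technique: fluorescence polarization from S- and P-plane intensities, G-factor corrected; control set: unlabelled peptide and DMSO controls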
LANA DNA inh: inhibitors of KSHV C-LANA binding to DNA, primary screen, biochemical, fluorescence polarization, FAM-LBS DNA, MBP-C-LANA, single point. 340,000 compounds, 0.078% hits. inhibition, % at 9 µM. Kaposi's sarcoma herpesvirus LANA C-terminal domain (residues 932-1162) DNA binding;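 active = highest replicate inhibition at or above 60% at 9 µM, even if other replicates fall short; inactive = all replicates below 60% inhibition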;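 also: 0% = neutral control wells and 100% = 4 µM acridine orange control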
CaV13 ICDI inh: Disruptors of the CACNA1D IQ motif to Ca2+-dependent inactivation inhibitor domain association, primary screening, Förster resonance energy transfer in intact living …. HEK cells, CFP/YFP FRET ICDI-IQ, plate reader, 10 min; percent FRET-ratio fall versus neutral wells. 340,000 compounds, 0.098% hits. inhibition, % at 12.3 µM;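 active = mean replicate inhibition of at least 30% and at least 1% of replicates passing that level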;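 also: 0% = median of the neutral control wells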
LANA-H2B inh: blockers of LANA interaction with H2A/H2B – biochemical, FP readout, HTS, primary screen; Protein LANA1 (Human herpesvirus 8 type P (isolate GK18)), Q9QR71; cell-free LANA-H2A/H2B peptide, fluorescence polarization; inhibition, % (test concentration not listed); 320,000 compounds, 0.6% hits; AID 2629, 2010; in the data active = inhibition mostly above about 10%, no sharp cut-off; inactive = mostly below about 6.7%
Keap1 Nrf2 FP: Keap1-Nrf2 protein-protein interaction inhibitors, primary screen, biochemical, fluorescence polarization, single point; AID 504523, 2011; Kelch-like ECH-associated protein 1 (Homo sapiens), Q14145; 340,000 compounds, 0.15% hits; inhibition, % at 9.4 µM; Keap1 Kelch-Nrf2 peptide fluorescence polarization, 1536-well; in the data active = inhibition above about 12%;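 also: human Keap1 Kelch domain with fluorescein labeled Nrf2 9mer peptide probe; 0% = neutral control wells and 100% = peptide positive control; higher means more block of Keap1 binding to Nrf2 peptide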
Target sequence (Q14145 whole entry, looked up, the tested form may be a part): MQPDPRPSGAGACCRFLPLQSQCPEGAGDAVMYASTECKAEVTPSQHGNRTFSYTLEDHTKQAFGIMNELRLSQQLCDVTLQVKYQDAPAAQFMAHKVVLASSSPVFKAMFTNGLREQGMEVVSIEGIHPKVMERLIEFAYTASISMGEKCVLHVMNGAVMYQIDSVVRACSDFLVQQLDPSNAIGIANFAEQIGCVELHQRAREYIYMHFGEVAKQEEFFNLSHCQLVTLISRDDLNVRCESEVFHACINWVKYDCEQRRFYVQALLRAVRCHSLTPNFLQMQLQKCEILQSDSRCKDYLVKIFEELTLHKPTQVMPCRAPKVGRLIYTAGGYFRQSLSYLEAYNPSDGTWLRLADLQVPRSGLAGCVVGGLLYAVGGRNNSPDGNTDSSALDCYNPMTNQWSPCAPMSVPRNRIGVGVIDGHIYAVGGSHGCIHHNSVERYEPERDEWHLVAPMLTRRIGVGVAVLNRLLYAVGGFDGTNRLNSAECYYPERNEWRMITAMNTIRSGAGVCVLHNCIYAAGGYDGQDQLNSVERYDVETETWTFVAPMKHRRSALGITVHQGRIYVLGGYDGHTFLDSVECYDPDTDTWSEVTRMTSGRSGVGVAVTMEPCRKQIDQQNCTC
CAL PDZ FP-2: untagged CAL PDZ binding inhibitors, primary screen, biochemical, fluorescence polarization, HTS; Golgi-associated PDZ and coiled-coil motif-containing protein (Homo sapiens), Q9HD26; purified CAL PDZ, TMR-peptide fluorescence polarization, 1 h; 300,000 compounds, 0.92% hits; inhibition, % at 24.9 µM;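 active = mean inhibition of at least 30% with at least half of replicates also reaching 30%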;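 also: 0% = DMSO neutral control and 100% = excess unlabeled competitor peptide PRC23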
Starred values were filed as active, the others as inactive; nt = not tested or not shown; + = active, no number.

SMILES	CAL PDZ FP-1	LANA DNA inh	CaV13 ICDI inh	LANA-H2B inh	Keap1 Nrf2 FP	CAL PDZ FP-2
Cc1ccc(S(=O)(=O)N(C)c2ccc(OC(C)C(=O)N3CCCC3)cc2)cc1C (centres undefined)	0	1	-12	-9	0	6
COC(=O)c1cccc(NC(=O)CC2C(=O)NCCN2C(=O)Nc2ccccc2)c1 (centres undefined)	-1	0	-3	189*	-5	1
Cc1cccc(NC(=O)CSc2nc(=O)n(CCCN3CCOCC3)c3c2CCCC3)c1	-1	-2	-5	4	-4	48*
COc1cc(NC(=S)Nc2ccccn2)cc(OC)c1	-1	1	-5	1	3	44*
CC(NS(=O)(=O)c1ccc(Cl)c(Cl)c1)C(=O)OCC(=O)Nc1ccc2c(c1)OCO2 (centres undefined)	70*	2	-2	-6	2	-6
CC[C@]12c3[nH]c4ccccc4c3CCN1C(=O)C(CC(=O)NC/C=C(\C)CCC=C(C)C)C[C@@H]2C(=O)N1CCN(C(=O)c2ccco2)CC1 (some centres undefined)	1	0	-6	+	0	-3
CCN(CC)C(=O)c1ccc(S(=O)(=O)c2ccccc2)cc1	0	-5	-1	+	-4	3
O=C(COc1ccc(-n2cnnn2)cc1)NC1CCCCC1	-1	1	-4	-6	-3	1
Cc1c(C(=O)NNC(=O)c2csc(N3CCOCC3)n2)cccc1[N+](=O)[O-]	-1	0	-6	-4	3	-1
CN(Cc1cccc2ccccc12)C(=O)c1cc(COc2c(F)cccc2F)on1	-3	3	-4	2	-2	-5
CC(C)(C)c1ccc(C(=O)NNc2cc(N3CCCCC3)nc(N3CCCCC3)n2)cc1	-1	0	-8	18	3	-4
CC1CCC(C(C)C)C(OCC(O)CNC(C)c2ccccc2)C1 (centres undefined)	0	1	-7	0	1	4
Cc1nn(-c2ccc(Cl)cc2)c2[nH]c(=O)c(CNCc3ccc4c(c3)OCO4)cc12	0	1	nt	24*	2	nt
O=C(NCCCN1CCOCC1)C(=O)N/N=C/c1c2ccccc2cc2ccccc12	-2	2	-10	2	-4	-8
COc1ccc(N/C=C/C(=O)c2cc(OC)c(OC)c(OC)c2)cc1	-1	0	-4	12*	1	-11
CC(=O)OC1COC(n2c(O)c(N=NC(N)=S)c3ccccc32)C(OC(C)=O)C1OC(C)=O (centres undefined)	-1	2	-5	3	3	38*
CC(C)C(C(=O)NCc1ccccc1)N1CCN(CCN2CCOCC2)CC1 (centres undefined)	nt	nt	-7	nt	nt	nt
CCOc1ccc(Cl)cc1S(=O)(=O)N1CCC(C(=O)NCc2ccco2)CC1	-1	-1	-3	1	-2	98*
COc1ccc(NS(=O)(=O)c2ccc(Br)cc2)cn1	-3	1	-7	2	-2	-1
COc1ccc(-n2nnnc2SCC(=O)N(C)C2CCS(=O)(=O)C2)cc1 (centres undefined)	0	2	-5	-2	-7	-2
COc1cccc(C(=O)NCCOc2cc(C)cc(C)c2)c1	-2	0	-2	4	-5	38*
COc1ccc(C2C(C(=O)N3CCOCC3)CCC(=O)N2c2ccc(OC)cc2)cc1 (centres undefined)	-1	-1	-6	3	4	108*
COc1cc(C(=O)NC2CC2)cc(OC)c1OC	nt	nt	-12	nt	nt	nt
O=c1c2ccccc2sc2ccccc12	-2	-1	-7	nt	4	nt
N#C/C(=C\c1ccc(O)cc1)C(=O)N1CCCC1	-2	-1	-14	2	-4	-6
SMILES	CAL PDZ FP-1	LANA DNA inh	CaV13 ICDI inh	LANA-H2B inh	Keap1 Nrf2 FP	CAL PDZ FP-2
CCN(CC)C(=O)[C@H]1C[C@H](CC(=O)NCCN2CCOCC2)C(=O)N2CCc3c([nH]c4cc(CCC(=O)N(C)C)ccc34)[C@]12C	0	1	-10	nt	1	-3
C=CCN=C1S/C(=C\c2ccc(N(C)C)cc2)C(=O)N1CC=C	0	-1	-4	16*	-6	-2
Nc1ccc(-c2cc3ccccc3c(=O)o2)cc1	0	-1	-44	-9	0	-1
COc1ccc(-c2ccc3c(n2)CCCN3S(=O)(=O)c2cccs2)cc1	nt	nt	-11	nt	nt	nt
O=C(c1ccsc1)N1CCCC(N2CCN(c3cccc(C(F)(F)F)c3)CC2)C1 (centres undefined)	-2	1	-4	0	2	-3
CC1CCN(Cc2nnnn2CCCC(=O)NCC(C)(C)N2CCOCC2)CC1	-1	1	-2	-1	-3	-2
C[C@H](CO)N1C[C@H](C)[C@@H](CN(C)S(=O)(=O)c2ccc(F)cc2)Oc2cc(Br)ccc2S1(=O)=O	nt	nt	-5	nt	nt	nt
COc1ccccc1S(=O)(=O)N(C)C[C@H]1Oc2cc(Br)ccc2S(=O)(=O)N([C@H](C)CO)C[C@H]1C	nt	nt	-5	nt	nt	nt
c1cncc(CNc2c3c(nc4nnnn24)CCCC3)c1	0	-1	-2	18*	-1	-3
O=C(COC(=O)C1=COCCO1)Nc1ccc(Br)cc1Br	0	-1	-6	2	-1	43*
Cc1cccn2c(=O)c3cc(C(=O)NCCc4ccccc4)c(=N)n(CCCn4ccnc4)c3nc12	-3	-5	33*	6	0	-3
COc1cc(SC)ccc1C(=O)N1CCN(Cc2ccc3c(c2)OCO3)CC1	-1	2	-4	-3	6	46*
O=C(NCC1COc2ccccc2O1)c1ccc(Cl)c(S(=O)(=O)N2CCOCC2)c1 (centres undefined)	-2	-1	-2	-3	-6	15
c1ccc(CN2CCCC3(CCCN(Cc4nc(COc5ccccc5)no4)C3)C2)cc1 (centres undefined)	-1	0	-5	3	1	52*
COc1ccc(OCC(=O)Nc2nc3c(s2)CCCC3)cc1	-2	2	-12	nt	1	72*
COc1cccc(CNCc2cc(OC)cc(OC)c2)c1	-1	2	-2	2	-1	-28
CCOc1ccc(C(=O)Nc2ccc(S(=O)(=O)N3C[C@@H]4C[C@@H](C3)c3cccc(=O)n3C4)cc2)cc1	0	-1	nt	17*	1	-1
CCCC(=O)N1CCN(c2ccc(NC(=S)NC(=O)c3cccc(C)c3)cc2)CC1	-1	-2	-7	0	1	75*
Cc1ccc(NC2OC(CO)C(O)C2O)cc1[N+](=O)[O-] (centres undefined)	0	1	-6	nt	4	3

Screens deposited in PubChem BioAssay by Broad Institute.
